Results taken from the M2OR odorant receptor database.

Target: T1, OR2A7 (Homo sapiens) (UniProt Q96R45)
T1 sequence (whole entry): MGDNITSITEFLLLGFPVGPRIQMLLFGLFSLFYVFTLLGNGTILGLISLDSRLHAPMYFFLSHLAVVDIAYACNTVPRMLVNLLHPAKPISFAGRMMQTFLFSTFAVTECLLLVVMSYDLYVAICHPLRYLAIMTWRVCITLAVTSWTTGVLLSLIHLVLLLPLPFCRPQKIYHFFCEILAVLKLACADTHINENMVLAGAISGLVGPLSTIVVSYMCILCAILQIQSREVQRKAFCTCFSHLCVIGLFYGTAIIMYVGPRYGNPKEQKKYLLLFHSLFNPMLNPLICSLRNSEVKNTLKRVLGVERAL
Conditions: stereoisomer not certain
Summary of the method: (§1)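 Each entry records the cell line, G-protein, co-transfected protein and tags used. Methods varied with the source, often transient luciferase assays in mammalian cell lines. A receptor–molecule pair is called responsive (active) if the original authors judged its signal statistically different from baseline and non-responsive (inactive) otherwise.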

SMILES	odorant receptor agonist call
CC(C)(C)c1ccccc1	active
CCCCCCCCCCCC(=O)OC	inactive
CCCCCCCC(=O)OCC	inactive
CCCCCCCCCCCCCCCC(=O)[O-].[H+]	inactive
Cc1cccc(C)c1C	inactive
Cc1cnc(C)cn1	inactive
CCC(O)CC	inactive
CC(C)=CCCC(C)=CCCC(C)=CCO	inactive
C=C(C)C1CC=C(C)CC1 (stereo not drawn)	inactive
CC1=CCC2CC1C2(C)C (stereo not drawn)	active
Cc1ccc(C(C)C)cc1	inactive
O=c1ccc2ccccc2o1	inactive
CC(C=O)Cc1ccc(C(C)(C)C)cc1 (stereo not drawn)	active
CCCCCCCCCCCCCCCC(=O)OCC	inactive
CC(=O)O	inactive
CCCCCCCCCC(=O)OCC	inactive
CCCCCCCCO	inactive
CCCCCCCCCCCC(=O)O	active
CCCCCCCC(=O)[O-].[H+]	active
CCCCCCCCCCCCCC(=O)OCC	inactive
CCCCCCCCCCCCCCCC(=O)OC	inactive
CCCCCCCCCCCCCC(=O)O	inactive
CCCCCCCCCCCCCC(=O)OC	inactive
CCCC(=O)CC	inactive
CCCCCCCC(=O)OC	inactive
CCC(=O)O	inactive
CC(CC=O)c1ccccc1 (stereo not drawn)	inactive

Target: T2, OR2AG1 (Homo sapiens) (UniProt Q9H205)
T2 sequence (whole entry): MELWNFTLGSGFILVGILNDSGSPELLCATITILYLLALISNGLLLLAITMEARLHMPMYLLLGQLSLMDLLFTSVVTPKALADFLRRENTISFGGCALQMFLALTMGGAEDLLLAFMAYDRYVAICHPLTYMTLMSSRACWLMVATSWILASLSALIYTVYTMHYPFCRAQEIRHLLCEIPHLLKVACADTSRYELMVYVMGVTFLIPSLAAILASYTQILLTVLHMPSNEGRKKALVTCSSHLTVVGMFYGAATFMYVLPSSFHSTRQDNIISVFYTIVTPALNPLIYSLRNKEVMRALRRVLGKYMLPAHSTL
Conditions: stereoisomer not certain
Summary of the method: as §1

SMILES	odorant receptor agonist call
CCCCCOC(=O)CCC	inactive
CC(C)C1OC(C)(C)OCC1(C)C (stereo not drawn)	inactive
CCCC(C)C1OCC(C)(CCC)CO1 (stereo not drawn)	inactive

Target: T3, OR2B11 (Homo sapiens) (UniProt Q5JQS5)
T3 sequence (whole entry): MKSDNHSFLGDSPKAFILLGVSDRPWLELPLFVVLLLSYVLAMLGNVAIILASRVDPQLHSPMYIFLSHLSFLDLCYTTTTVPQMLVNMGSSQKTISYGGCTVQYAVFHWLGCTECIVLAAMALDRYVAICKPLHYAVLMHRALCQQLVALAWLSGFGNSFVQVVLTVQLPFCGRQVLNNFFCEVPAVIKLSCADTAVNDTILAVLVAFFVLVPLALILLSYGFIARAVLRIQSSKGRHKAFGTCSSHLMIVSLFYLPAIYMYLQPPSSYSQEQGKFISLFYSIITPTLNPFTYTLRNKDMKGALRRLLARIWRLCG
Conditions: stereoisomer not certain
Summary of the method: as §1

SMILES	odorant receptor agonist call
C1CCC(SSC2CCCCC2)CC1	active
c1coc(CSSCc2ccco2)c1	active
O=c1ccc2ccccc2o1	active
